Data published in ChEMBL document CHEMBL1142741, “Norpiperidine imidazoazepines as a new class of potent, selective, and nonsedative H1 antihistamines” (J Med Chem, 2005).

What was measured:
[1] = Solubility in buffer (pH 6) at pH 9.2; assay type: physicochemical
In short: (§1)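 Excess or stated amounts of solute were shaken in closed vials of solvent for 24 h at 20 °C, following Higuchi and Connors. For clear solutions, only pH was recorded and solubility was taken as solute added per solvent volume. Turbid samples were filtered through 0.45 µm, the filtrate pH was recorded, and concentration was measured by UV absorption.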

[2] = Solubility in buffer (pH 10) at pH 10.2; assay type: physicochemical; in short: as §1
[3] = Solubility in buffer (pH 4) at pH 5.4; assay type: physicochemical; in short: as §1
[4] = Solubility in 0.1 M HCl at pH 2.7; assay type: physicochemical; in short: as §1
[5] = Solubility in 0.1 M NaOH at pH 13.0; assay type: physicochemical; in short: as §1
[6] = Solubility in buffer (pH 2) at pH 4.8; assay type: physicochemical; in short: as §1
[7] = Solubility in simulated gastric fluid at pH 3.1; assay type: physicochemical; in short: as §1
[8] = Solubility in buffer of (pH 8) at pH 9.0; assay type: physicochemical; conditions: buffer (pH 8); in short: as §1
[9] = Solubility in simulated intestinal fluid at pH 10.1; assay type: physicochemical; in short: as §1
[10] = pKa1 value was determined; assay type: physicochemical; conditions: read-out: pKa1
Cavia porcellus [11] = assay: Effective dose for inhibition of skin reactions induced by Ascaris allergens in guinea pig by 2 hr after the oral administration
Rattus norvegicus [12] = assay: Effective dose for blockade of skin reactions induced by passive cutaneous anaphylaxis in rat by 2 hr after the subcutaneous administration; assay type: functional; conditions: sc
In short: (§2)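 Male Wistar rats (200-240 g) were passively sensitized with intradermal ovalbumin-specific IgE serum; 50 h later histamine (50 µg), serotonin (0.1 µg) and Ascaris allergens (1/2 in saline) were injected intradermally at dorsal sites. Compound was given sc 2 h before challenge, with two observers' scores summed. Histamine and serotonin: inhibition score <4, blockade <3. PCA and Ascaris: score <3. ED50 by Finney's method, five animals per dose.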

Cavia porcellus [13] = assay: Effective dose for inhibition of skin reactions induced by substance P in guinea pig by 2 hr after the oral administration
[14] = Partition coefficient (logP); assay type: physicochemical; conditions: octanol/water
Cavia porcellus [15] = assay: Effective dose for inhibition of skin reactions induced by histamine in guinea pig by 2 hr after the oral administration
Rattus norvegicus [16] = assay: Effective dose for the inhibition of 48/80-induced lethal anaphylactic reaction was determined in rat by 1 hour after subcutaneous administration; assay type: functional; conditions: sc
In short: (§3)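 Compound or solvent was given sc 1 h or po 2 h beforehand at 10 mL/kg, dosed as base equivalents from a 0.04-10 mg/kg geometric series, five rats per dose.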

[17] = pKa2 value was determined; assay type: physicochemical
In short: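 logP was measured in octanol/pH 12 buffer; pKa was measured by the Sirius PCA 101 method.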

Rattus norvegicus [18] = assay: Effective dose for blockade of skin reactions induced by Ascaris allergens in rat by 2 hr after the subcutaneous administration; assay type: functional; conditions: sc; in short: as §2
Canis familiaris [19] = assay: Onset action against Ascaris allergens induced cutaneous reactions was determined by oral administration at four times the peak effect dose in dog; assay type: functional, Canis lupus familiaris
In short: (§4)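 Beagle dogs of both sexes, selected for sensitivity to Ascaris allergens (ACF, 1/100 in saline), injected intradermally at three chest sites. Wheal diameter and skin thickness increase were read 15 min after injection, before and 1, 4, 20 and 72 h after oral dosing. Onset and duration were estimated graphically at four times the peak-effect dose.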

Histamine H1 receptor = Histamine H1 receptor (Homo sapiens, UniProt P35367); assay: Binding affinity for H1 histamine receptor expressed in CHO cells; assay type: cell-based
Canis familiaris [20] = assay: Peak effective dose for inhibition of skin reactions induced by Ascaris allergens in dog by 4 hr after the oral administration; conditions: Canis lupus familiaris
Rattus norvegicus [21] = assay: Effective dose for inhibition of skin reactions induced by serotonin in rat by 2 hr after the subcutaneous administration; assay type: functional; conditions: sc; in short: as §2
Rattus norvegicus [22] = assay: Effective dose for the inhibition of 48/80-induced lethal anaphylactic reaction was determined in rat by 2 hours after oral administration; assay type: functional; in short: as §3
Cavia porcellus [23] = assay: Effective dose for blockade of skin reactions induced by histamine in guinea pig by 2 hr after the oral administration
Canis familiaris [24] = assay: Duration of action against Ascaris allergens induced cutaneous reactions was determined by oral administration at four times the peak effect dose in dog; assay type: functional, Canis lupus familiaris; in short: as §4
Rattus norvegicus [25] = assay: Effective dose for blockade of skin reactions induced by histamine in rat by 2 hr after the subcutaneous administration; assay type: functional; conditions: sc; in short: as §2
Rattus norvegicus [26] = assay: Effective dose for inhibition of skin reactions induced by histamine in rat by 2 hr after the subcutaneous administration; assay type: functional; conditions: sc; in short: as §2
Rattus norvegicus [27] = assay: Effective dose for the inhibition of 48/80-induced lethal anaphylactic reaction was determined in rat by 2 hour after oral administration; assay type: functional; in short: as §3
[28] = Solubility in 0.1 M NaOH at pH 12.6; assay type: physicochemical; in short: as §1
[29] = Solubility in buffer (pH 10) at pH 4.3; assay type: physicochemical; in short: as §1
[30] = Solubility in buffer (pH 2) at pH 1.1; assay type: physicochemical; conditions: in the assay text read “pH 1.8” for “pH 1.1”; in short: as §1
[31] = Solubility in water at pH 2.0; assay type: physicochemical; in short: as §1
[32] = Solubility in simulated gastric fluid at pH 1.1; assay type: physicochemical; in short: as §1
[33] = Solubility in buffer (pH 8) at pH 3.8; assay type: physicochemical; in short: as §1
[34] = Solubility in buffer (pH 6) at pH 4.2; assay type: physicochemical; in short: as §1
[35] = Solubility in simulated intestinal fluid at pH 2.3; assay type: physicochemical; in short: as §1
[36] = Solubility in 0.1 M HCl at pH 1.0; assay type: physicochemical; in short: as §1
[37] = Solubility in buffer (pH 4) at pH 2.9; assay type: physicochemical; in short: as §1
[38] = Solubility in water mg/mL; assay type: physicochemical; in short: as §1

Histamine H1 receptor, sequence (P35367 whole entry): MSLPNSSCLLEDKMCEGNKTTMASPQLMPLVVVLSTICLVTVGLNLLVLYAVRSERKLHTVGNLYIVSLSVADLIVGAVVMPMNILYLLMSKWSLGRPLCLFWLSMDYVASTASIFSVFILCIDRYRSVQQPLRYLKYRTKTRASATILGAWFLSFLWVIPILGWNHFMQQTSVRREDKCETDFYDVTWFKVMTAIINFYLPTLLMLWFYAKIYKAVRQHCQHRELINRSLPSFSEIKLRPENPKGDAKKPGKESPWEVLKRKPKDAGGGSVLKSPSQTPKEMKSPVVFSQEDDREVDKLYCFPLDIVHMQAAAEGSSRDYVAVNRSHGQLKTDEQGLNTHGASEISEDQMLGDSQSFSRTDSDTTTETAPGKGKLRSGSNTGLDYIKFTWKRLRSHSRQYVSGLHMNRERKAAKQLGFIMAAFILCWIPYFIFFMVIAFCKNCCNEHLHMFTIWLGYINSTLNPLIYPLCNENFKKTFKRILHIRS

SMILES	pKa [10]	ED50 (Cavia porcellus [11]) [mg/kg]	ED50 (Rattus norvegicus [12]) [mg/kg]	ED50 (Cavia porcellus [13]) [mg/kg]	logP [14]	ED50 (Cavia porcellus [15]) [mg/kg]	ED50 (Rattus norvegicus [16]) [mg/kg]	ED50 (Rattus norvegicus [18]) [mg/kg]	Time (Canis familiaris [19]) [h]	Ki (Histamine H1 receptor) [nM]	ED50 (Canis familiaris [20]) [mg/kg]	ED50 (Rattus norvegicus [21]) [mg/kg]	ED50 (Cavia porcellus [23]) [mg/kg]	Time (Canis familiaris [24]) [h]	ED50 (Rattus norvegicus [25]) [mg/kg]	ED50 (Rattus norvegicus [26]) [mg/kg]	ED50 (Rattus norvegicus [27]) [mg/kg]	further results
Cl.NC(=O)c1cnc2n1CCc1ccccc1C21CCNCC1																		solubility [1]: 8.04 mg/mL; solubility [2]: 1.65 mg/mL; solubility [3]: > 20 mg/mL; solubility [4]: > 20 mg/mL; solubility [5]: 0.93 mg/mL; solubility [6]: > 20 mg/mL; solubility [7]: > 20 mg/mL; solubility [8]: 12.2 mg/mL; solubility [9]: 1.69 mg/mL
Cn1ccc2c1CCn1ccnc1C2=C1CCNCC1	9.85	8.7	0.08	1.7	1.25	0.24	0.028	0.13	<1	22	0.038	> 0.16	0.96	35	0.13	0.08		Pka2 [17]: 6.52; ED50 (Rattus norvegicus [22]): 0.76 mg/kg
Cn1ccc2c1C(=O)Cn1ccnc1C2=C1CCNCC1		0.42	0.42	> 2.5		0.02	0.037	2.9	<1	12	0.018	> 10	0.08	13	0.95	0.55	0.34	
Cl.Cl.O=C(O)COCCN1CCN([C@H](c2ccccc2)c2ccc(Cl)cc2)CC1 [LEVOCETIRIZINE DIHYDROCHLORIDE]		> 2.5	2.7	> 2.5		0.046		3.6	<1		0.14	> 10	0.14	30	0.68	0.68	1.2	
CCOC(=O)N1CCC(=C2c3ccc(Cl)cc3CCc3cccnc32)CC1 [LORATADINE]		0.42	1.6	2.2		0.08	0.29	2.7	<1		0.2	6.2	0.32	33	1.8	0.89	0.22	
Cl.Cl.NC(=O)c1cnc2n1CCc1ccccc1C21CCNCC1 [VAPITADINE DIHYDROCHLORIDE]	9.88	1.2	2.3	1.6	1.18	0.1	0.056	2.7	<1	19	0.024	> 10	0.14	21	1.4	0.51	1.2	solubility [28]: 3.09 mg/mL; pKa ([17]; read-out: pKa2): 3; solubility [29]: > 20 mg/mL; solubility [30]: > 20 mg/mL; solubility [31]: > 20 mg/mL; solubility [32]: > 20 mg/mL; solubility [33]: > 20 mg/mL; solubility [34]: > 20 mg/mL; solubility [35]: > 20 mg/mL; solubility [36]: > 20 mg/mL; solubility [37]: > 20 mg/mL; solubility [38]: > 20 mg/mL
